Measurements taken from ChEMBL document CHEMBL3232847, “Discovery of 6-phenylpyrimido[4,5-b][1,4]oxazines as potent and selective acyl CoA:diacylglycerol acyltransferase 1 (DGAT1) inhibitors with in vivo efficacy in rodents” (J Med Chem, 2014).
The source made the active and inactive calls. The calls are words filed in the database; no cut-off is given here.

Columns and labels:
Mus musculus [1] = test: Reduction in plasma triglyceride level in po dosed C57BL/6J mouse compound treated 30 mins prior to olive oil administration measured 3 hrs post olive oil administration relative to vehicle-treated control; type: functional, organism-based
How it was run: (§1)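 Animals received vehicle or compound by oral gavage, then olive oil (5 mL/kg) by oral gavage 30 min later. Plasma triglycerides were measured before dosing and 3 h after the oil. The read-out was the change in TG from pre-dose, compared with vehicle-treated animals.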

Cynomolgus monkey [2] = test: Toxicity in cynomolgus monkey assessed as elevation of change in histopathological parameters at 10 to 30 mg/kg/day, po qd by 21-day multiple-dose toxicity study relative to control; type: organism-based, Macaca fascicularis; design: route oral; conditions: in vivo
How it was run: (§2)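 Cynomolgus monkeys were dosed po once daily at 10 and 30 mg/kg for 21 days. ALT and AST levels, QTc intervals, and clinical and histopathological findings were assessed, and plasma AUC was recorded for each dose.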

Cynomolgus monkey [3] = test: Toxicity in cynomolgus monkey assessed as elevation of ALT level at 10 to 30 mg/kg/day, po qd by 21-day multiple-dose toxicity study relative to control; type: organism-based, Macaca fascicularis; design: route oral; conditions: in vivo; how it was run: as §2
[4] = AUC in Sprague-Dawley rat at 5 mg/kg, po; type: ADME, organism-based; design: dose 5 mg/kg, route oral; conditions: plasma
[5] = target: T1, Sterol O-acyltransferase 2 (Homo sapiens, UniProt O75908); test: Inhibition of human full-length flag-tagged ACAT2 expressed in baculovirus infected insect cells using [14C]palmitoyl CoA as substrate after 10 mins by scintillation counting
T1 sequence (O75908 whole entry): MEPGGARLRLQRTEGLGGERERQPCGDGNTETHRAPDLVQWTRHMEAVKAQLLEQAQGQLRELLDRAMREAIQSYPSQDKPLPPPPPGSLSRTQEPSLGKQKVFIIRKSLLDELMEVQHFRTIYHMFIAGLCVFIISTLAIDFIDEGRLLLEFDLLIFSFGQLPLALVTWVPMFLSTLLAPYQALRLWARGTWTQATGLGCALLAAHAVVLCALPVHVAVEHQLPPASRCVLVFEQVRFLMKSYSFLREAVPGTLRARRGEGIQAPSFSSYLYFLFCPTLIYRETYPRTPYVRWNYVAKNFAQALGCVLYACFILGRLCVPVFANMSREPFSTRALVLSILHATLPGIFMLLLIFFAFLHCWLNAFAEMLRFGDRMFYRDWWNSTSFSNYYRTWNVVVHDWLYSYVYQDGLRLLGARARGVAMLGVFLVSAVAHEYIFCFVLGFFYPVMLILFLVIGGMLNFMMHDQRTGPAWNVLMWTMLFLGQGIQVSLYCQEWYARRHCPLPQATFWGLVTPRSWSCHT

Mus musculus [6] = test: Reduction in plasma triglyceride level in C57BL/6J mouse at 0.1 mg/kg, po treated 30 mins prior to olive oil administration measured 3 hrs post olive oil administration relative to vehicle-treated control; type: functional; design: scale not given: the % may be the effect or the level left; how it was run: as §1
[7] = Volume of distribution at steady state in beagle dog at 0.5 mg/kg, iv; type: ADME, organism-based, Canis lupus familiaris; design: dose 0.5 mg/kg, route intravenous; conditions: in vivo, read-out: Vdss
[8] = AUC in CD1 mouse at 2 mg/kg, po; type: ADME, organism-based; design: dose 2 mg/kg, route oral; conditions: plasma
[9] = target: T2, Sterol O-acyltransferase 2 (Homo sapiens) (UniProt O75908); test: Inhibition of human full-length flag-tagged ACAT2 expressed in baculovirus infected insect cells using [14C]palmitoyl CoA as substrate up to 10 uM after 10 mins by scintillation counting
T2 sequence (whole entry): T1 sequence (O75908 whole entry)

Rattus norvegicus = test: Reduction in plasma triglyceride level in Sprague-Dawley rat at 0.3 mg/kg, po treated 30 mins prior to olive oil administration measured 3 hrs post olive oil administration relative to vehicle-treated control; type: functional; design: scale not given: the % may be the effect or the level left; how it was run: as §1

Compound | Activity (Mus musculus [1]) | Activity (Cynomolgus monkey [2]) | Activity (Cynomolgus monkey [3]) | AUC [4] [ng·h/mL] | IC50 [5] [µM] | Activity (Mus musculus [6]) [%] | Vd [7] [L/kg] | AUC [8] [ng·h/mL] | inhibition [9] | Activity (Rattus norvegicus) [%]
CC1(C)Oc2nc(C(F)(F)F)nc(N)c2N=C1c1ccc2c(c1)CC[C@]21CC[C@@H](CC(=O)O)CC1 | Dose-dependent effect | Non-toxic | Non-toxic | 22900 | > 10 | 99.7 | – | – | – | –
CC1(C)Oc2ncnc(N)c2N=C1c1ccc([C@H]2CC[C@H](CC(=O)O)CC2)cc1 | – | – | – | – | – | – | 1.9 | 6690 | inactive | 88
